This passage reports ED50, Protected and Threshold active dose results from ChEMBL document CHEMBL1123469, “Synthesis and activity of 6-aryl-3-(hydroxypolymethyleneamino)pyridazines in animal models of epilepsy” (1986).

Assay type in all cases: functional
In test [1] the test system is Mus musculus. Briefly: Evaluated for Bicuculline-induced lethality (anticonvulsant activity) when administered orally in mice. The following applies: po. The essentials: (§1)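 Female Swiss albino CD1 mice (18-23 g), oral dosing (20 mL/kg); test compounds dissolved in dilute HCl (pH 3), reference drugs suspended in 5% gum tragacanth. Bicuculline challenge, scoring protection from seizures and from lethality. […] Weakly active agents reported as percent protected at the stated dose.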

For test [2], the system named is Mus musculus. In words: Compound was evaluated for the sedative property by the rotarod test at 150 mg/kg. In short, it runs like this:
(§2)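 Motor coordination was tested on the rotorod in groups of 10 female Swiss CD1 mice (18-23 g). Drug or vehicle was given orally, test compounds in dilute HCl (pH 3), 60 min before testing.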

The test system of test [3] is Mus musculus. Briefly: Evaluated for Bicuculline-induced seizures (anticonvulsant activity) when administered orally in mice. The following applies: po. The essentials: (§3)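 Female Swiss CD1 mice (18-23 g) were dosed orally at 20 mL/kg, test compounds in dilute HCl (pH 3) and references in gum tragacanth. Protection against bicuculline- or pentylenetetrazole-induced clonic/tonic seizures and lethality was scored.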

Test [4] concerns Mus musculus. In words: Compound was evaluated for the sedative property by the rotarod test at 20 mg/kg. In short, it runs like this: as §2
Test [5] concerns Mus musculus. In words: Evaluated for anticonvulsant activity when administered orally in mice by Maximal electroshock (MES). Conditions: po. The essentials: (§4)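 Female Swiss CD1 mice (18-23 g), groups of 10, were dosed orally at 20 mL/kg. Test compounds were given in dilute HCl (pH 3) and references in 5% gum tragacanth, 60 min before a 60-V alternating current for 0.3 s through corneal electrodes. Protection meant abolition of the hindlimb tonic extensor component.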

For test [6], the system named is Mus musculus. Briefly: Compound was evaluated for the sedative property by the rotarod test at 250 mg/kg. In short, it runs like this:
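Rotorod motor-coordination test in female Swiss albino CD1 mice (18-23 g). Groups of 10 mice dosed with test drug or vehicle 60 min before testing; test compounds dissolved in dilute HCl (pH 3).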

Test [7] concerns Mus musculus. In words: Compound was evaluated for anticonvulsant activity when administered 250 mg/kg orally in mice Maximal electroshock (MES). The following applies: route oral. In short, it runs like this:
as §4

Test [8] has as its system Mus musculus. Briefly: Compound was evaluated for Bicuculline-induced lethality (anticonvulsant activity) when administered 250 mg/kg orally in mice. The following applies: route oral. In short, it runs like this: as §1
For test [9], the system named is Mus musculus. Briefly: Compound was evaluated for Bicuculline-induced seizures (anticonvulsant activity) when administered 250 mg/kg orally in mice. Conditions: route oral. The essentials: as §3
Test [10] concerns Mus musculus. Briefly: Anticonvulsant activity when administered 100 mg/kg orally in mice Maximal electroshock (MES). The following applies: route oral. The essentials: as §4
In test [11] the test system is Mus musculus. Briefly: Evaluated for Bicuculline-induced seizures (anticonvulsant activity) when administered at 100 mg/kg orally in mice. The following applies: route oral. The essentials: as §3
The subject of test [12] is Mus musculus. Briefly: Compound was evaluated for anticonvulsant activity when administered 10 mg/kg orally in mice Maximal electroshock (MES). Conditions: route oral. In short, it runs like this: as §4
Test [13] relates to Mus musculus. Briefly: Compound was evaluated for the sedative property by the rotarod test at 10 mg/kg. In short, it runs like this: as §2
The test system of test [14] is Mus musculus. In words: Compound was evaluated for Bicuculline-induced seizures (anticonvulsant activity) when administered 10 mg/kg orally in mice. The following applies: route oral. The essentials: as §1
In test [15] the test system is Mus musculus. In words: Compound was evaluated for the sedative property by the rotarod test at 1 mg/kg. The essentials: as §2
For test [16], the system named is Mus musculus. In words: Compound was evaluated for Bicuculline-induced seizures (anticonvulsant activity) when administered 1 mg/kg orally in mice. The following applies: route oral. The essentials:
as §1

For test [17], the system named is Mus musculus. In words: Compound was evaluated for anticonvulsant activity when administered 1 mg/kg orally in mice Maximal electroshock (MES). The following applies: route oral. The essentials: as §4
The next test is filed under the species Papio hamadryas. In words: Antagonist activity to generalized seizures Photically induced seizures in senegalese Papio papio baboons. In short, it runs like this: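 Naturally photosensitive baboons of both sexes (4-7 kg) were dosed orally, test compounds in dilute HCl (pH 3) and references in 5% gum tragacanth, at 4 mL/kg. They were photically stimulated at hourly intervals afterwards, and the myoclonic response was graded after Killam. Threshold active dose is the first dose that protected at least two of four animals for at least 2 h.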

Test [18] deals with Mus musculus. Briefly: Anticonvulsant activity in Clonic seizures when administered orally in mice. Conditions: po. The essentials:
as §3

Test [19] deals with Mus musculus. In words: Anticonvulsant activity in tonic seizures when administered orally in mice. Conditions: po.
The species named for test [20] is Mus musculus. In words: Sedative properties by the rotarod test. The essentials:
as §2

Test [21] concerns Mus musculus. Briefly: Anticonvulsant activity in Maximal electroshock (MES) when administered orally in mice. Conditions: po. In short, it runs like this: as §4
For the next test, the species on record is Rattus norvegicus. In words: Antagonist activity to generalized seizures kindled amygdaloid seizures in rats. In short, it runs like this: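 Male Sprague-Dawley rats (200-500 g), groups of 10, carried platinum electrodes in the right basolateral amygdala. They counted as kindled after stage-5 seizures on 3 consecutive days at 30-90 μA. A control stimulation was followed by an oral dose (5 mL/kg) and restimulation 1 h later. After-discharge duration and Racine seizure stage were compared with vehicle.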

For test [22], the system named is Mus musculus. In words: Compound was evaluated for Bicuculline-induced seizures (anticonvulsant activity)when administered orally in mice. The following applies: po. The essentials:
as §1

The test system of test [23] is Mus musculus. In words: Compound was evaluated for Bicuculline-induced lethality (anticonvulsant activity) when administered 20 mg/Kg orally in mice. In short, it runs like this: as §1
The test system of test [24] is Mus musculus. In words: Compound was evaluated for the sedative properties by the rotarod test when 100 mg/Kg was administered in mice. In short, it runs like this:
as §2

`OC1CCN(c2ccc(-c3cc(Cl)ccc3Cl)nn2)CC1` yielded an ED50 in the test on Mus musculus [1] of 101 mg/kg. In the test with Mus musculus [2], this compound displayed a Protected of 10%.

Turning to `O=C1CCN(c2ccc(-c3ccc(Cl)cc3Cl)nn2)CC1`, the ED50 in the test with Mus musculus [1] turned out to be 7 mg/kg; with Mus musculus [3] it was 7.3 mg/kg; in the test with Mus musculus [5], 5 mg/kg. The Protected in the test with Mus musculus [4] is given as 50%.

On to `Oc1ccc(-c2ccc(N3CCC(O)CC3)nn2)cc1`, for which the Protected was determined as 10% with Mus musculus [6], 25% in the test on Mus musculus [7], 10% in the test on Mus musculus [8] and 0% in the test on Mus musculus [9].

`Oc1ccccc1-c1ccc(N2CCC(O)CC2)nn1`: the Protected in the test with Mus musculus [6], in the test on Mus musculus [10] and in the test with Mus musculus [11] was 0% throughout.

Consider `OC1CCN(c2ccc(-c3ccccn3)nn2)CC1`, for which the Protected was 0% with Mus musculus [12], 20% in the test with Mus musculus [13] and 0% in the test on Mus musculus [14].

Take `CN(C)C(=O)OC1CCN(c2ccc(-c3ccc(Cl)cc3Cl)nn2)CC1`: the results for the Protected in the test with Mus musculus [15], with Mus musculus [16] and in the test with Mus musculus [17] were 20%, 30% and 66%, respectively.

Regarding `NC(=O)N1c2ccccc2C=Cc2ccccc21` [CARBAMAZEPINE], the values for the Threshold active dose in the test filed under Papio hamadryas and in the test filed under Rattus norvegicus were 100 mg/kg and 10 mg/kg, respectively. Besides, the ED50 in the test on Mus musculus [1] is 16 mg/kg; in the test on Mus musculus [3], 29 mg/kg; in the test with Mus musculus [18], over 100 mg/kg; in the test with Mus musculus [19], 21 mg/kg; in the test listed under Mus musculus [20] it was 95 mg/kg; with Mus musculus [21], 21 mg/kg.

Consider `OC1CCN(c2ccc(-c3ccc(Cl)cc3Cl)nn2)CC1` [ENDIXAPRINE], for which the Threshold active dose turned out to be 50 mg/kg in the test filed under Papio hamadryas and 20 mg/kg in the test filed under Rattus norvegicus. In addition, the median effective dose (ED50) in the test with Mus musculus [1] came out at 8.5 mg/kg; in the test with Mus musculus [3], 8.5 mg/kg; with Mus musculus [18], 18 mg/kg; in the test with Mus musculus [19], 11 mg/kg; in the test filed under Mus musculus [20], 34 mg/kg; with Mus musculus [21], 14 mg/kg.

Consider `CCC1(c2ccccc2)C(=O)NC(=O)NC1=O` [PHENOBARBITAL], for which the Threshold active dose in the test listed under Papio hamadryas worked out at 5 mg/kg; in the test filed under Rattus norvegicus, 20 mg/kg. Further, the ED50 turned out to be 5.2 mg/kg with Mus musculus [1]; 15 mg/kg with Mus musculus [18]; 7 mg/kg in the test on Mus musculus [19]; 61 mg/kg in the test filed under Mus musculus [20]; 5.4 mg/kg in the test on Mus musculus [21]; 5.8 mg/kg with Mus musculus [22].

Consider `O=C1NC(=O)C(c2ccccc2)(c2ccccc2)N1` [PHENYTOIN], for which the Threshold active dose was found to be 50 mg/kg in the test filed under Papio hamadryas and 20 mg/kg in the test filed under Rattus norvegicus. Besides, the ED50 was over 80 mg/kg in the test on Mus musculus [18], 7 mg/kg in the test with Mus musculus [19], 23 mg/kg with Mus musculus [21] and 11 mg/kg with Mus musculus [22]. Moreover, the Protected in the test on Mus musculus [23] came to 25%; in the test on Mus musculus [24], 30%.

With `CCCC(CCC)C(=O)[O-].[Na+]` [VALPROATE SODIUM], the results for the Threshold active dose in the test filed under Papio hamadryas and in the test filed under Rattus norvegicus were 300 mg/kg and 200 mg/kg, respectively. In addition, the ED50 in the test on Mus musculus [1] is 246 mg/kg; in the test on Mus musculus [3], 274 mg/kg; in the test with Mus musculus [18] it was 363 mg/kg; in the test with Mus musculus [19] it was 201 mg/kg; in the test filed under Mus musculus [20], 406 mg/kg; in the test with Mus musculus [21], 324 mg/kg.
